Sampled rows, rich in hits. Any-hit rate of the full collection: about 4.9%.
NF-kB expr up = activators of NF-kB expression in neurons, primary screen, cell-based, HTS | human neuronal cells, NF-kB reporter expression; active compounds read high | fold change at 12.5 µM | 190,000 tested, 1.6% active | AID 1239, 2008; in the data active means fold change above about 3.3
STAT1 activator = STAT1 signaling activators, primary screen, cell-based, HTS, luciferase reporter | AID 932, 2007 | activation (% of control), % at 5.5 µM | NIH 3T3 STAT1-luciferase reporter, IFN-gamma, luminescence; 100% = IFN-gamma alone, no compound | 200,000 tested, 2.6% active;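 active means activation above the screen-wide mean activation plus 3 SD, cut at about 130% in these data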;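 further: raw ratio to IFN-gamma control signal so 100% means no change and 0% no light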
STAT3 inh-1 = IL-6 driven STAT3 reporter inhibitors, primary screen, U3A cells, luciferase, luminescence, MLSCN library; IL-6 STAT3-luciferase reporter; host cell line lacks STAT1; inhibition, % at 5.5 µM; 190,000 tested, 0.89% active; AID 862, 2007;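 active means inhibition above the mean inhibition across all screened compounds plus 3 SD, cut at about 44% in these data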;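 further: 0% = DMSO only wells and 100% = 100 µM nifuroxazide control wells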
STAT1 inh = STAT1 signaling inhibitors, primary screen, cell-based, HTS, luciferase reporter; NIH 3T3 STAT1-luciferase reporter, IFN-gamma, luminescence; inhibition, % at 5.5 µM; 200,000 tested, 0.35% active; AID 920, 2007;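 active means inhibition above a set limit, the mean inhibition across all tested compounds plus 3 SD, cut at about 34% in these data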;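 further: 0% = IFN-gamma with DMSO and 100% = IFN-gamma with 300 µM nifuroxazide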
STAT3 activator = IL-6 driven STAT3 reporter potentiators, primary screen, U3A cells, luciferase, luminescence, MLSCN library; activation (% of control), % at 5.6 µM; 190,000 tested, 0.91% active; IL-6 STAT3-luciferase reporter; 100% = signal with IL-6 EC80 alone;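 active means activation above the screen-wide mean of compound activation plus 3 SD, cut at about 130% in these data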;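 further: 0% = background luminescence of wells with medium and substrate only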
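Material: human STAT1-deficient U3A cells with stable STAT3-luciferase reporter / Probe or stimulus: IL-6 stimulus at 33 ng/mL final / Schedule: 1 h compound pre-exposure, 6 h IL-6 stimulation, 37 °C / Technique: luminescence / Read-out basis: percent of IL-6-only median luminescence / Control set: IL-6-only high control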
APP 5'UTR act = activators of APP 5'UTR luciferase reporter, primary screen, SH-SY5Y cells. SH-SY5Y APP 5'UTR luciferase reporter, luminescence; zero percent = DMSO vehicle wells. activation, % at 2 µM. 190,000 tested, 1% active. AID 1276, 2008;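 active means activation above a set limit, based on mean plus 3 SD of controls, cut at about 140% in these data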
STAT3 inh-2 = STAT3 reporter inhibitors, retest of hits, confirmation, U3A cells, luciferase, luminescence; IL-6 STAT3 luciferase reporter; cell line lacks STAT1; AID 1265, 2008; shares compounds with STAT3 inh-1; 1,200 tested, 45% active; inhibition, % at 5.7 µM;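 active means inhibition above the hit cutoff computed for the primary STAT3 screen, cut at about 44% in these data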;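 further: 0% = IL-6 plus DMSO and 100% = IL-6 plus nifuroxazide control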
NFkB inh 2 = NF-kB reporter inhibitors in human cells, confirmation, counter-screen for STAT3 inhibitor project, cell-based, HEK293T, luciferase, TNF-alpha stimulus | AID 1308, 2008 | inhibition, % at 5.7 µM | 1,200 tested, 36% active | shares compounds with STAT3 inh-1 | TNF-alpha induced;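 active means inhibition above the mean of solvent-only control wells plus 3 SD, cutoff set per campaign, cut at about 13% in these data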;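 further: 0% = TNF-alpha with DMSO and 100% = TNF-alpha with MG high control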
STAT1 inh 2 = STAT1 reporter inhibitors, IFN-gamma induced, confirmation, counter-screen for STAT3 inhibitor project, cell-based, NIH 3T3, luciferase luminescence; inhibition, % at 5.7 µM; 1,200 tested, 27% active; shares compounds with STAT3 inh-1; NIH 3T3 STAT1-luciferase reporter;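 active means inhibition above the mean plus 3 SD of solvent-only control wells, limit set per screening run, cut at about 16% in these data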;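 further: 0% = DMSO with IFN-gamma and 100% = nifuroxazide control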
The depositor's hits bear a star; . = not tested or not shown.

SMILES | NF-kB expr up | STAT1 activator | STAT3 inh-1 | STAT1 inh | STAT3 activator | APP 5'UTR act | STAT3 inh-2 | NFkB inh 2 | STAT1 inh 2
NC(=O)c1ccccc1N/C=C/C(=O)c1ccc(Cl)cc1Cl | 5.9* | 121 | 62* | -23 | 49 | 174* | 22 | -4 | -85
CC(=O)c1c(C)[nH]c(C(=O)COc2cc(C)cc(C)c2)c1C | 0.88 | 89 | 44* | 12 | 66 | 9 | 36 | 7 | 12
CCNC(=S)NNC(=O)c1cc(-c2ccc(OC)cc2)nc2ccccc12 | 4.1* | 82 | 74* | 21 | 37 | 103 | 43 | 28* | 14
O=C1CCCN1c1ccc(S(=O)(=O)N2CCC(c3ccccc3)CC2)cc1 | 1.4 | 96 | 69* | 4 | 45 | 2 | 56* | 12 | 10
Nc1cc2nc[nH]c2cc1N | 1.6 | 123 | -11 | -25 | 115 | 163* | . | . | .
CCCc1nc2c(c(=O)c3ccccc3n2C)c(=O)n1-c1ccc(F)cc1 | 1.2 | 108 | -27 | -9 | 119 | 5 | . | . | .
CCOC(=O)c1c(-c2ccc(C)cc2)csc1NC1=NS(=O)(=O)c2ccccc21 | 1 | 102 | -3 | -3 | 106 | 8 | . | . | .
NC(=O)c1ccsc1NC(=O)c1ccc(N2CCCC2=O)cc1 | 1.2 | 90 | 62* | 10 | 51 | 175* | 13 | -24 | -100
CN(C)/C=C/C(=O)c1cnc(-c2ccc(Cl)cc2)s1 | 3.9* | 133* | 43* | -36 | 68 | 115 | 13 | -33 | -66
Cn1nc(C(C)(C)C)cc1C(=O)NCc1ccc(N2CCCC2=O)cc1 | 0.73 | 79 | 59* | 22 | 54 | 16 | 63* | 29* | 33*
CC(C)N(Cc1cnn(C)c1)Cc1nc(Cc2ccccc2Cl)no1 | 1 | 95 | 4 | 3 | 99 | 8 | . | . | .
COc1ccccc1-c1cc(C(F)(F)F)nc(S(=O)(=O)CCCC(=O)NC(C)C)n1 | 0.92 | 79 | 11 | 23 | 93 | 5 | . | . | .
CC(C)C(=O)Nc1ccc2nn(-c3ccccc3)nc2c1 | 1.1 | 116 | 48* | -19 | 63 | 234* | 15 | -34 | -155
O=C(Cc1ccc(Cl)cc1)Nc1ccncc1 | 0.88 | 77 | 52* | 23 | 58 | -9 | 55* | 17* | 21*
O=C(NC(=S)N1CCN(Cc2ccc3c(c2)OCO3)CC1)c1ccc(Cl)cc1 | 0.81 | 97 | 0 | 3 | 105 | 3 | . | . | .
Cc1cc(C)cc(NC(=O)c2ccccc2CC[N+](=O)[O-])c1 | 1.1 | 107 | -8 | -8 | 109 | 9 | . | . | .
Nc1ccc2c(c1)Nc1ccccc1CC2 | 1.5 | 94 | -20 | 5 | 121 | 15 | . | . | .
O=C(NCc1cccnc1)c1c[nH]c2cc3c(cc2c1=O)OCCO3 | 2 | 95 | 60* | 6 | 55 | 80 | 23 | -15 | -23
CC(C)C12CN3CC(C(C)C)(CN(C1)C3(C)C)C2=O | 0.96 | 99 | -4 | 0 | 108 | 9 | . | . | .
O=C(COC(=O)Cn1cnc2ccccc21)Nc1ccc2c(c1)OCCO2 | 0.97 | 104 | 8 | -5 | 97 | 2 | . | . | .

High-throughput results: PubChem, several laboratories
